Legend:
[1] = target: T1, 5-hydroxytryptamine receptor 1A (Mus musculus, UniProt Q64264); experiment: Inhibitory activity towards 5-hydroxytryptamine 1A receptor by the displacement of [3H]8-OH-DPAT in mouse hippocampus; type: tissue-based
T1 sequence (Q64264 whole entry): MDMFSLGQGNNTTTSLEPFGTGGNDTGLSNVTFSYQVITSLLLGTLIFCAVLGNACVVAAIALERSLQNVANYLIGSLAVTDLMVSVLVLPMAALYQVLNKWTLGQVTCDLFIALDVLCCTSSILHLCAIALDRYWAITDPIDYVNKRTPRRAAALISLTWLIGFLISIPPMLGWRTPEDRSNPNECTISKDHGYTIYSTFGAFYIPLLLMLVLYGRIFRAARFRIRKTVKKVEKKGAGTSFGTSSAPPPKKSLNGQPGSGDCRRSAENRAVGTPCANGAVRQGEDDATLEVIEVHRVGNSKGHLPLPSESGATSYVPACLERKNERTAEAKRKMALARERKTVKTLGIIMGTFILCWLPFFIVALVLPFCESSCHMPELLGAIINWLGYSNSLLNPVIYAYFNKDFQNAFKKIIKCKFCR

[2] = target: T1, 5-hydroxytryptamine receptor 1A; experiment: Binding affinity towards 5-hydroxytryptamine 1A receptor by the displacement of [3H]8-OH-DPAT in mouse hippocampus; type: tissue-based
Procedure, shortened: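 Membranes incubated in triplicate with 1.2 nM [3H]8-OH-DPAT plus varying analogue concentrations, 30 min at 23 °C, 0.5 mL final volume. Filtered on PEI-pretreated GF/B; scintillation counting. IC50 derived from seven-point inhibition curves.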

[3] = target: T2, 5-hydroxytryptamine receptor 1A (Mus musculus) (UniProt Q64264); experiment: Hill number was determined for inhibition of [3H]8-OH-DPAT binding to 5-hydroxytryptamine 1A receptor in mouse hippocampus; type: tissue-based
T2 sequence (whole entry): T1 sequence (Q64264 whole entry)

[4] = target: Serotonin 2 (5-HT2) receptor (Mus musculus) (UniProt Q02152+P34968+P35363); experiment: Hill number was determined for inhibition of [3H]ketanserin binding to 5-hydroxytryptamine 2 receptor in mouse cerebral cortex; type: tissue-based
Serotonin 2 (5-HT2) receptor (Mus musculus), sequence (P34968 whole entry, looked up): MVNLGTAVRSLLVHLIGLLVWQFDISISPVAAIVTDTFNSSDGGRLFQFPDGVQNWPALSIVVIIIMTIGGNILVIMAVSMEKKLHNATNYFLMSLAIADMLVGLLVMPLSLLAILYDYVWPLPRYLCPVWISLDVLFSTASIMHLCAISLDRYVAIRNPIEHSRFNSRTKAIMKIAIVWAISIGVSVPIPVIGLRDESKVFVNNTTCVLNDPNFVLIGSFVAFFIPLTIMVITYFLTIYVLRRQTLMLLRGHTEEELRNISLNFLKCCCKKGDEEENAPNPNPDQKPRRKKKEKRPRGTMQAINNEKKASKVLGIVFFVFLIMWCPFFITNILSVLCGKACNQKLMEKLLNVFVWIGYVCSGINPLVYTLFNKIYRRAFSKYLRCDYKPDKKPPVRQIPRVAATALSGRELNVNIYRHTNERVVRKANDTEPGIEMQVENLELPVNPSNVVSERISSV
Serotonin 2 (5-HT2) receptor (Mus musculus), sequence (P35363 whole entry, looked up): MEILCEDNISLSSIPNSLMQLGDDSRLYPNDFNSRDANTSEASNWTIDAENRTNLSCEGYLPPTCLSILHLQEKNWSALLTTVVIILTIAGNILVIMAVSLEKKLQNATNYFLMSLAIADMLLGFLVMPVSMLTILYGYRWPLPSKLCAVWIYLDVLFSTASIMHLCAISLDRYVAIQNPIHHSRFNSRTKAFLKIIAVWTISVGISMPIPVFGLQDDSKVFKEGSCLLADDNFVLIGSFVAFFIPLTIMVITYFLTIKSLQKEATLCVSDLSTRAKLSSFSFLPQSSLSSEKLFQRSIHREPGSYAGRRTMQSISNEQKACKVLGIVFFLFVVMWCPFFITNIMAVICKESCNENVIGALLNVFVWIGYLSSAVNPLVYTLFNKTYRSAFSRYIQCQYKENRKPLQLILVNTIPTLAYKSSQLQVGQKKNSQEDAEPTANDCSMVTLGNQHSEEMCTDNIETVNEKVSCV
Serotonin 2 (5-HT2) receptor (Mus musculus), sequence (Q02152 whole entry, looked up): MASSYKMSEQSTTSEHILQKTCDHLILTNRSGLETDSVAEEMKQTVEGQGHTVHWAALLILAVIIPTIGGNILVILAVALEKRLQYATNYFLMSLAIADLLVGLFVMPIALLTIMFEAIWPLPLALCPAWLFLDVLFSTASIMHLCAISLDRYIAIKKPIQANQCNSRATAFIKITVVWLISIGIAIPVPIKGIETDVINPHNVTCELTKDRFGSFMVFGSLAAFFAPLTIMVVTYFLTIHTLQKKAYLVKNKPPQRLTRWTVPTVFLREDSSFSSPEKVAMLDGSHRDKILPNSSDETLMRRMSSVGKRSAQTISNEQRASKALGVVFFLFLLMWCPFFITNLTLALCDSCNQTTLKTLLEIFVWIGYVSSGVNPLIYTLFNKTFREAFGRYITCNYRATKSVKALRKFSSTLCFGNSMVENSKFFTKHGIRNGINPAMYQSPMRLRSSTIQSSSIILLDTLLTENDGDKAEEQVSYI
Procedure, shortened: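 Hill numbers taken from seven-point inhibition curves of 0.15 nM [3H]ketanserin binding to washed mouse cortical membranes in 50 mM Tris-HCl pH 7.4, incubated 15 min at 37 °C. Nonspecific binding set with 1 μM methysergide; bound radioligand collected by filtration and counted.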

[5] = target: T3, Serotonin 2 (5-HT2) receptor (Mus musculus, UniProt Q02152+P34968+P35363); experiment: Inhibitory activity towards 5-hydroxytryptamine 2 receptor by the displacement of [3H]ketanserin in mouse cerebral cortex; type: tissue-based
Procedure, shortened: (§1)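 BALB/cBy mouse cerebral cortex, homogenized in 0.25 M sucrose; 1000g supernatant pelleted at 35000g and washed in 50 mM Tris-HCl pH 7.4. Nonspecific binding defined with 1 μM methysergide. Filtration on GF/B, scintillation counting. IC50 from computer fit of seven-point curves, averaged over 2–5 determinations.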

[6] = target: T3, Serotonin 2 (5-HT2) receptor; experiment: Binding affinity towards 5-hydroxytryptamine 2 receptor by the displacement of [3H]-ketanserin in mouse cerebral cortex; type: tissue-based; procedure, shortened: as §1
[7] = target: T2, 5-hydroxytryptamine receptor 1A (Mus musculus); conditions: Hippocampus
Mus musculus [8] = organism: Mus musculus; experiment: Hill number was determined for inhibition of [3H]ketanserin binding in mouse cerebral cortex; type: tissue-based
Procedure, shortened: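 Cerebral cortex from adult BALB/cBy mice was homogenised in ice-cold 0.25 M sucrose pH 7.4. The 1000g supernatant was washed at 35000g in 50 mM Tris-HCl pH 7.4. Triplicate incubations ran 15 min at 37 °C with 0.15 nM [3H]ketanserin and varying analogue concentrations, final 2 mL. Nonspecific binding was set with 1 μM methysergide, and bound ligand was filtered on GF/B and counted by scintillation. Inhibition curves had seven points.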

Mus musculus [9] = organism: Mus musculus; experiment: Hill number was determined for inhibition of [3H]8-OH-DPAT binding in mouse hippocampus; type: functional
Procedure, shortened: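 Triplicate incubations ran 30 min at 23 °C with 1.2 nM [3H]8-OH-DPAT over varying analogue concentrations, followed by filtration on polyethylenimine-treated GF/B filters and scintillation counting. Inhibition curves had seven points.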

Row | SMILES | IC50 [1] | Ki [2] | Hill coefficient [3] | Hill coefficient [4] | IC50 [5] | Ki [6] | also measured
1 | O=C1CC2CCC1C(N1CCCCC1)C2c1ccccc1 (stereo not drawn) | 358 µM | 274 µM | 0.89 | 1.2 | 181 µM | 132 µM | 
2 | O=C1CC2CCC1C(N1CCCC1)C2c1c[nH]c2ccccc12 (stereo in doubt; 9a) [listing 1 of 2 here] | 46 µM | 32 µM |  |  | 32 µM | 23 µM | 
3 | O=C1CC2CCC1C(N1CCCC1)C2c1c[nH]c2ccccc12 (stereo in doubt; 9a) [listing 2 of 2 here] |  |  |  | 0.9 |  |  | Hill coefficient [7]: 0.95
4 | O=C1CC2CCC1C(N1CCCC1)C2c1c[nH]c2ccccc12 (stereo in doubt; 9b) [listing 1 of 2 here] | 53 µM |  |  |  | 96 µM | 70 µM | 
5 | O=C1CC2CCC1C(N1CCCC1)C2c1c[nH]c2ccccc12 (stereo in doubt; 9b) [listing 2 of 2 here] |  |  | 0.47 | 1 |  |  | 
6 | O=C1CC2CCC1C(N1CCCCC1)C2c1c[nH]c2ccccc12 (stereo in doubt; 10a) [listing 1 of 2 here] | 86 µM | 61 µM |  |  | 5 µM | 4 µM | 
7 | O=C1CC2CCC1C(N1CCCCC1)C2c1c[nH]c2ccccc12 (stereo in doubt; 10a) [listing 2 of 2 here] |  |  | 1.2 | 1 |  |  | 
8 | O=C1CC2CCC1C(N1CCCCC1)C2c1c[nH]c2ccccc12 (stereo in doubt; 10b) [listing 1 of 2 here] | 160 µM | 115 µM |  |  | 84 µM | 61 µM | 
9 | O=C1CC2CCC1C(N1CCCCC1)C2c1c[nH]c2ccccc12 (stereo in doubt; 10b) [listing 2 of 2 here] |  |  | 0.88 | 0.9 |  |  | 
10 | C1=CC2CCC1C(c1c[nH]c3ccccc13)C2N1CCCC1 (stereo in doubt; 12a) [listing 1 of 2 here] | 12 µM | 8.5 µM |  |  | 19 µM | 14 µM | 
11 | C1=CC2CCC1C(c1c[nH]c3ccccc13)C2N1CCCC1 (stereo in doubt; 12a) [listing 2 of 2 here] |  |  | 0.95 | 1 |  |  | 
12 | C1=CC2CCC1C(c1c[nH]c3ccccc13)C2N1CCCC1 (stereo in doubt; 12b) [listing 1 of 2 here] | 47 µM |  |  |  | 24 µM | 17 µM | 
13 | C1=CC2CCC1C(c1c[nH]c3ccccc13)C2N1CCCC1 (stereo in doubt; 12b) [listing 2 of 2 here] |  |  | 0.61 | 0.9 |  |  | 
14 | C1=CC2CCC1C(c1c[nH]c3ccccc13)C2N1CCCCC1 (stereo in doubt; 13a) [listing 1 of 2 here] | 18 µM | 13.5 µM |  |  | 10 µM | 8 µM | 
15 | C1=CC2CCC1C(c1c[nH]c3ccccc13)C2N1CCCCC1 (stereo in doubt; 13a) [listing 2 of 2 here] |  |  | 0.93 | 1 |  |  | 
16 | C1=CC2CCC1C(c1c[nH]c3ccccc13)C2N1CCCCC1 (stereo in doubt; 13b) [listing 1 of 2 here] | 89 µM |  |  |  | 13 µM | 9 µM | 
17 | C1=CC2CCC1C(c1c[nH]c3ccccc13)C2N1CCCCC1 (stereo in doubt; 13b) [listing 2 of 2 here] |  |  | 0.69 | 0.9 |  |  | 
18 | NCCc1c[nH]c2ccc(O)cc12 [SEROTONIN] |  |  |  |  |  |  | Hill coefficient (Mus musculus [8]): 0.85; Hill coefficient (Mus musculus [9]): 0.75

From ChEMBL document CHEMBL1124958 (J Med Chem, 1990)
